Experimental data as given in paper PMC6703927 (ACS chemical neuroscience, 2019).

Tests used:
[1] = system: hDAT Y156F; details: cited from earlier work
[2] = molecular target: Y335A-DAT (Homo sapiens, UniProt Q01959, Y335A); test: DA uptake inhibition assay, transfected COS-7 cells; type: cell-based
Outline: (§1)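 COS-7 cells (DMEM, 10% FBS, pen/strep, 37 °C, 5% CO2) were transiently transfected with WT or mutant human DAT using TransIT-LT1. Dopamine uptake was measured across a dose-response of test compound. Responses were normalized, and IC50 was obtained by nonlinear regression. Means and SEM come from three independent experiments, with the mutant compared against WT-DAT.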

[3] = system: DAT-XC/T316C; test: SCAM MTSEA-biotin biotinylation, HEK-293 cells; type: cell-based, human
Outline: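 HEK-293 cells (Lipojet transfection) expressed HA-tagged DAT-XC/T316C. […] Streptavidin-purified biotinylated DAT was immunoblotted with anti-HA, normalized to total DAT in unpurified lysate, then to the untreated band. Eight independent experiments were run.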

[4] = system: DAT cysteine mutant D385C; test: SCAM MTSEA-biotin biotinylation, HEK-293 cells; type: cell-based, human; details: 20 μM KM822 coincubation
Outline: (§2)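 SCAM used HEK-293 cells (Lipojet transfection) expressing N-terminally HA-tagged cysteine mutants on the C306A background. Cells were incubated with test compound (20 μM) before MTSEA-biotin labeling. Biotinylated DAT was pulled down on streptavidin beads and immunoblotted with anti-HA antibody. It was normalized to total DAT from unpurified lysates, then to the untreated band.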

[5] = molecular target: T1, DAT-XC/W84C (Homo sapiens, UniProt Q01959, C306A/W84C); test: SCAM MTSEA-biotin biotinylation, HEK-293 cells; type: cell-based
T1 sequence (Q01959 1-620 W84C/C306A): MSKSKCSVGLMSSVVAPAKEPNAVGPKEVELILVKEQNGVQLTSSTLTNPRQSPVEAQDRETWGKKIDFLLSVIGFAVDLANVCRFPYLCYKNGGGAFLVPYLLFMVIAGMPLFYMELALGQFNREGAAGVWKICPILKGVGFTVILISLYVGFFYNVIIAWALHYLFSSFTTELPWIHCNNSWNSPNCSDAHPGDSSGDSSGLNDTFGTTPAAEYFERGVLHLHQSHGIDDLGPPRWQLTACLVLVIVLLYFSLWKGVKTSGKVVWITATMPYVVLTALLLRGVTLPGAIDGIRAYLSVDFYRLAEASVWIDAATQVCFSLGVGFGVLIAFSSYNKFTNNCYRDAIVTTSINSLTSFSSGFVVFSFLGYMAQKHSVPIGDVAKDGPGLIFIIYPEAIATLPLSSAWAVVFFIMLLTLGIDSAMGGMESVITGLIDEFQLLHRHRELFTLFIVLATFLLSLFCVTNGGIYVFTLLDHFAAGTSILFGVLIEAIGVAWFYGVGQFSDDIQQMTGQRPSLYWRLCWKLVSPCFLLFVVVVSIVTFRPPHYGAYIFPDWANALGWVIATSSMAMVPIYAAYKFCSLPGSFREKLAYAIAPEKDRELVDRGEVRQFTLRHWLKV

[6] = molecular target: Y156F-DAT (Homo sapiens, UniProt Q01959, Y156F); test: DA uptake inhibition assay, transfected COS-7 cells; type: cell-based
Outline: as §1

[7] = system: DAT-XC/A372C; test: SCAM MTSEA-biotin biotinylation, HEK-293 cells; type: cell-based, human
[8] = molecular target: WT-DAT (Homo sapiens, UniProt Q01959); test: DA uptake inhibition assay, transfected COS-7 cells; type: cell-based; details: read-out: IC50 DA uptake inhibition; WT-DAT transfected COS-7 cells
[9] = molecular target: T1, DAT-XC/W84C; test: DA uptake dose-response inhibition assay, transiently expressed DAT mutant; type: cell-based; details: W84C vs DAT-XC
Outline: (§3)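 Mutants were made by site-directed mutagenesis. Single mutants used human WT DAT as background, and double cysteine mutants used C306A-DAT (DAT-XC). DA uptake dose-response gave IC50s from three or more independent experiments. Cysteine mutant IC50s were compared with DAT-XC, and D476 mutant IC50s with DAT-WT, by paired Student's t test.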

[10] = molecular target: T2, DAT (Rattus norvegicus, UniProt P23977); test: Ex vivo slice fast scan cyclic voltammetry, Nucleus accumbens; details: 50 μM KM822, NAc slices
Outline: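 Rats were anesthetized with 2.5% isoflurane for 3 min and decapitated, and coronal NAc slices were cut into oxygenated ACSF (pH 7.4). After 30 min recovery at room temperature, slices were recorded at 32 °C by carbon-fiber microelectrode. Single pulses (400 μA, 4 ms, monophasic) were given every 3 min until baseline stabilized over three stimulations.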

[11] = system: DAT cysteine mutant R544C; test: SCAM MTSEA-biotin biotinylation, HEK-293 cells; type: cell-based, human; details: 20 μM KM822 coincubation
Outline: as §2

[12] = system: DAT mutant D385C; test: DA uptake dose-response inhibition assay, transiently expressed DAT mutant; type: cell-based, human; details: D385C vs DAT-XC
Outline: as §3

[13] = system: wild type DAT; test: [3H]-DA uptake kinetic assay, transiently transfected COS-7 cells; type: cell-based, human; details: for Vmax of dopamine uptake: vehicle 71.5 ± 6.12
Outline: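 WT human DAT was transiently expressed in COS-7 cells (TransIT-LT1). [3H]-dopamine saturation uptake was run with vehicle, 1 μM or 5 μM test compound. Vmax and Km were obtained from a Michaelis-Menten nonlinear regression fit. Figure data and kinetic constants are averaged over four independent experiments.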

[14] = molecular target: hSERT (Homo sapiens, UniProt P31645); type: cell-based; details: hDAT vs SERT
Outline: (§4)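 MDCK cells stably expressing hDAT, hNET or hSERT were kept in DMEM with 10% FBS, pen/strep and blasticidin (5 μg/mL) at 37 °C, 5% CO2. Radiolabeled neurotransmitter uptake ([3H]-DA, [3H]serotonin) was measured against test compound dose. Results were normalized to percent of the highest response, and IC50 was fitted by nonlinear regression from three independent experiments.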

[15] = molecular target: hNET (Homo sapiens, UniProt P23975); type: cell-based; details: hDAT vs hNET
Outline: as §4

[16] = system: DAT mutant D476N; test: DA uptake dose-response inhibition assay, transiently expressed DAT mutant; type: cell-based, human; details: D476N vs DAT-WT
Outline: as §3

[17] = system: DAT cysteine mutant T473C; test: SCAM MTSEA-biotin biotinylation, HEK-293 cells; type: cell-based, human; details: 20 μM KM822 coincubation
Outline: as §2

[18] = system: DAT W84L; details: cited from earlier work
[19] = system: DAT-XC/A372C; details: DAT-XC/A372C treated with cocaine; cited from earlier work
[20] = molecular target: T2, DAT; test: Synaptosomal dopamine uptake assay, striatal synaptosomes; type: biochemical
[21] = system: DAT Y335A; details: cited from earlier work
[22] = system: DAT-XC/T316C; details: DAT-XC/T316C in the presence of cocaine; cited from earlier work

T2 sequence (P23977 whole entry): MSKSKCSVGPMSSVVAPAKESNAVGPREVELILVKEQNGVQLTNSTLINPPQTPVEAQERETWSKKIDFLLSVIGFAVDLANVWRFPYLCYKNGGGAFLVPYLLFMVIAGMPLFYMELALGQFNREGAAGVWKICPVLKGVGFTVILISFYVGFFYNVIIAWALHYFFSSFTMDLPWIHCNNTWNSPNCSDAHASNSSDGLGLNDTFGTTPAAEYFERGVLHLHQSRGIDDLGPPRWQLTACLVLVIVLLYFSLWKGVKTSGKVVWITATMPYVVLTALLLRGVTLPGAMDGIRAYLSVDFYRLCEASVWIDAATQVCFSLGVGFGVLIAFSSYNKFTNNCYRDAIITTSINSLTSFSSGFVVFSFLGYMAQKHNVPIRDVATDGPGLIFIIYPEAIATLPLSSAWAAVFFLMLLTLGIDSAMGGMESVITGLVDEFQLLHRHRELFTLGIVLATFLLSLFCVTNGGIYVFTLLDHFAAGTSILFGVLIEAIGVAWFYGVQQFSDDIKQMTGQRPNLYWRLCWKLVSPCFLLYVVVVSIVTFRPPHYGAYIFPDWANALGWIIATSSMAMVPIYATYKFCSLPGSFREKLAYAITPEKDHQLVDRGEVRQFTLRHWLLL
Y335A-DAT, sequence (Q01959 whole entry Y335A): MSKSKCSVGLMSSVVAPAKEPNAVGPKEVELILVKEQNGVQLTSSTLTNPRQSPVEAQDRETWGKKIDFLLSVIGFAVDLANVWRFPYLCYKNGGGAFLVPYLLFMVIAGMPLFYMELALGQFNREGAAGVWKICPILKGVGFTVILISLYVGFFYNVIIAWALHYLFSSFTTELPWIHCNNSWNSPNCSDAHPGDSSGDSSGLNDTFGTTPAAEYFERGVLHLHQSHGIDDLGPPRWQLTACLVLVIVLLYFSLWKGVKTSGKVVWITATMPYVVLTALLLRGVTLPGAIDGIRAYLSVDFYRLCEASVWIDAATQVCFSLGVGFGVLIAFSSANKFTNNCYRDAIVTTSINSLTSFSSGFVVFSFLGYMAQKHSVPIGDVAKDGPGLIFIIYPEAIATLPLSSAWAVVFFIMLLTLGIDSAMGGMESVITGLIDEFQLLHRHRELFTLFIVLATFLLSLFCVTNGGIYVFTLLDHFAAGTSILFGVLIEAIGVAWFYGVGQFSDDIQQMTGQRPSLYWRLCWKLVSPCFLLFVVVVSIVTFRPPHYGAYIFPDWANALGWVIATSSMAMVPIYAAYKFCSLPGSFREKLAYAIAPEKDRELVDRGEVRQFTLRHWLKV
Y156F-DAT, sequence (Q01959 whole entry Y156F): as the sequence (Q01959 whole entry Y335A) above, with Y156F, A335Y counted along it
WT-DAT, sequence (Q01959 whole entry): as the sequence (Q01959 whole entry Y335A) above, with A335Y counted along it
hSERT, sequence (P31645 whole entry): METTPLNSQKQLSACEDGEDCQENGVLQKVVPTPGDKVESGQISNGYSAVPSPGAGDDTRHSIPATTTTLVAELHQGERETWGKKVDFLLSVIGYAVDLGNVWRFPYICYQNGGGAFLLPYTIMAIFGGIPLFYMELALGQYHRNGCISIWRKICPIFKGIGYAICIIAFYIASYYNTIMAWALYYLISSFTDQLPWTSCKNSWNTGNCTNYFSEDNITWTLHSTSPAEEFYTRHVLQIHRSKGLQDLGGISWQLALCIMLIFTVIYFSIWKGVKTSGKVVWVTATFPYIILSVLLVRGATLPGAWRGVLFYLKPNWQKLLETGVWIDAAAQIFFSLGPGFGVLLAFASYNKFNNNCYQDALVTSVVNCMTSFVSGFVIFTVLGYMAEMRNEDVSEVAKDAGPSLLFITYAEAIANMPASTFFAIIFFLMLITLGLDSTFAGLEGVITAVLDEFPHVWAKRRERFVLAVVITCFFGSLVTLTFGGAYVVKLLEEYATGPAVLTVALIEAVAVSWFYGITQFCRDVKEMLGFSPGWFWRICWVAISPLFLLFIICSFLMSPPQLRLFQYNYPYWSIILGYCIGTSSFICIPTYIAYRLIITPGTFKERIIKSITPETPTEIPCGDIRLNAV
hNET, sequence (P23975 whole entry): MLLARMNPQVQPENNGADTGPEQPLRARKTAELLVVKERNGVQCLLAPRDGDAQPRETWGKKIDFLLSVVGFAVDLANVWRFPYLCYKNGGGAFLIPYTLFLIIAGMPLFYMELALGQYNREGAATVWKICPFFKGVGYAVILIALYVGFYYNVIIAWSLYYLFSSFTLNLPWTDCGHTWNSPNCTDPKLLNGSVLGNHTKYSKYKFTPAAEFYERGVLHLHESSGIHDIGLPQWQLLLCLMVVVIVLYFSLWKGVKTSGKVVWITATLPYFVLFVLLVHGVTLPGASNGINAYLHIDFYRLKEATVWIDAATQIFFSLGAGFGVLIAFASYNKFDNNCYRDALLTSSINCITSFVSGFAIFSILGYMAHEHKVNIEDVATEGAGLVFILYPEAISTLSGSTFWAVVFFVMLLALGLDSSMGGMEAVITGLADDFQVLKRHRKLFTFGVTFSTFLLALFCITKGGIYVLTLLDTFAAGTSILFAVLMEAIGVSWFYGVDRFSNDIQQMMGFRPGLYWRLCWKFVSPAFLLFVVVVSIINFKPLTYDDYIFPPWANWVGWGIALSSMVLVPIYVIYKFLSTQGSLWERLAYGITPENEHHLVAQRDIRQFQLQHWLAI

Compound: NC(=O)C[S@+]([O-])C(c1ccccc1)c1ccccc1 [S-modafinil]
- potency change by Y156F mutation [1]: significantly reduced

Compound: CCCCN1[C@@H]2CC[C@H]1CC(OC(c1ccc(F)cc1)c1ccc(F)cc1)C2 (some centres unmarked) [JHW-007]
- potency change by Y156F mutation [1]: significantly reduced

Compound: CCc1ccc2[nH]c3nc(SCCNS(=O)(=O)c4ccc(NC(C)=O)cc4)nnc3c2c1 [KM822]
- potency reduction in Y335A mutant vs WT-DAT ([2]; COS-7 cells): 3 fold
- IC50 ([2]; read-out: IC50 DA uptake inhibition, Y335A-DAT transfected COS-7 cells): 12.8 ± 1.4 µM
- effect on MTSEA-biotin labeling ([3]; 20 μM KM822): increased
- effect on MTSEA-biotin biotinylation [4]: no effect
- effect on MTSEA-biotin biotinylation ([5]; 20 μM KM822 coincubation): significantly decreased
- potency in Y156F-DAT mutant as compared to WT-DAT ([6]; COS-7 cells): unchanged
- IC50 ([6]; read-out: IC50 DA uptake inhibition, Y156F-DAT transfected COS-7 cells): 3.3 ± 0.45 µM
- effect on MTSEA-biotin labeling ([7]; 20 μM KM822): no significant change
- IC50 [8]: 3.8 ± 0.88 µM
- change of potency in mutant [9]: increase in potency
- effect on stimulated DA release / cocaine-induced changes in DA release [10]: did not affect
- effect on cocaine-induced inhibition of DA uptake (app Km) ([10]; cumulative cocaine, significant at 30 μM cocaine): significantly reduced
- effect on MTSEA-biotin biotinylation [11]: no effect
- change of apparent potency in mutant [12]: lowered
- Vmax of dopamine uptake ([13]; in the presence of 1 μM KM822): 65.8 ± 8.71 μmol/min/well
- Vmax of dopamine uptake ([13]; in the presence of 5 μM KM822): 57.9 ± 4.15 μmol/min/well
- manner of dopamine uptake inhibition ([13]; uptake kinetics): noncompetitive
- potency for hDAT transport inhibition higher than for SERT [14]: 50 folds
- potency for hDAT transport inhibition higher than for hNET [15]: 30 folds
- change of apparent potency in mutant [16]: lowered
- effect on MTSEA-biotin biotinylation [17]: no effect

Compound: CN1[C@@H]2CC[C@H]1C[C@@H](OC(c1ccccc1)c1ccccc1)C2 [benztropine]
- change of apparent potency in W84 to leucine mutant [18]: decrease in apparent potency

Compound: COC(=O)[C@H]1[C@@H](OC(=O)c2ccccc2)C[C@@H]2CC[C@H]1N2C [cocaine]
- effect on MTSEA-biotin labeling ([3]; 100 μM cocaine): increased labeling
- change of apparent potency in W84 to leucine mutant [18]: increased apparent potency
- labeling with a maleimide-based biotin molecule [19]: no change in labeling
- effect on MTSEA-biotin labeling ([5]; 100 μM cocaine coincubation): not affected
- total DA uptake in striatal synaptosomes ([20]; 100 μM cocaine): significantly blocked
- effect on MTSEA-biotin labeling ([7]; 100 μM cocaine): no change in labeling
- potency change by Y335A mutation [21]: markedly impairs
- binding affinity change by Y156F mutation [1]: unaffected
- labeling with a maleimide-based biotin molecule [22]: increased labeling

Compound: Fc1ccc(C(OCCN2CCN(CCCc3ccccc3)CC2)c2ccc(F)cc2)cc1 [GBR12909]
- change of apparent potency in W84 to leucine mutant [18]: decrease in apparent potency
- total DA uptake in striatal synaptosomes ([20]; 1 μM GBR12909): significantly blocked
